Published values from different studies.
Each line is one published result; the experiments were not run side by side.
Target: Homeodomain-interacting protein kinase 1 (HIPK1, Homo sapiens, UniProt Q86Z02)

C#Cc1cc(-c2cc(Nc3nc(N[C@@H](C)c4ccc(F)cn4)ncc3Cl)n[nH]2)ccc1C=O  inhibition (enzyme activity, inhibitor; 0.2 µM): 22.6%
C=CC(=O)N1CCC([C@@H]2CCNc3c(C(N)=O)c(-c4ccc(Oc5ccccc5)cc4)nn32)CC1  inhibition (enzyme activity, inhibitor; 1 µM): 26%
C1=C/COCc2cc(ccc2OCCN2CCCC2)Nc2nccc(n2)-c2cccc(c2)COC/1  remaining binding (binding; 0.1 µM): 6.7%
C=CC(=O)N1CCC[C@@H](n2nc(-c3ccc(Oc4ccccc4)cc3)c3c(N)ncnc32)C1  inhibition (enzyme activity, inhibitor; 1 µM): 22%
Cc1ccc(NC(=O)c2ccnc(C(F)(F)F)c2)cc1-c1cc(OCCO)nc(N2CCOCC2)c1  remaining binding (binding, competition with immobilised ligand; 1 µM): 93%
COc1ccc2oc(-c3ccc4nc(N)oc4c3)c/c(=N\c3ccccc3NC(=O)CCN)c2c1  remaining binding (binding; 1 µM): 103%
C[C@H]1CC[C@H](n2c3cnccc3c3cnc(Nc4ccc5c(n4)CCN(C(=O)CO)C5)nc32)CC1  remaining binding (binding, competition with immobilised ligand; 1 µM): 45%
CCCCC(=O)Nc1ccc(-c2ccc3ncn(CCC)c(=O)c3c2)cn1  remaining binding (binding, competition with immobilised ligand; 0.5 µM): 88%
